Source: publication PMC3215888 (Cancer Chemotherapy and Pharmacology, 2011)
pIC50: −log10 of the molar value. Like-named read-outs stand apart in the source and are kept apart here.

How the values were obtained:
[1] = tested on: CHLA-136 neuroblastoma cell line; experiment: DIMSCAN in vitro testing, 96 h; assay type: cell-based; details: for pIC50: Neuroblastoma cell, 96 h
Procedure, shortened: (§1)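 Neuroblastoma and Ewing sarcoma lines, STR-verified and maintained as in the originators' reports. Exposed for 96 h to test compound (DMSO stock diluted in medium) at 1 nM–10 μM. Viable cells quantified by fluorescein diacetate fluorescence with DIMSCAN digital image microscopy. Absolute IC50 = concentration giving 50% growth inhibition vs controls. Relative IC50 = concentration giving 50% of the maximum inhibitory effect.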

[2] = tested on: CHLA-140 neuroblastoma cell line; experiment: DIMSCAN in vitro testing, 96 h; assay type: cell-based; details: for pIC50: Neuroblastoma cell, 96 h
Procedure, shortened: as §1

[3] = tested on: ALL-2 ALL B-precursor xenograft; experiment: ALL xenograft; assay type: in vivo, mice
Procedure, shortened: (§2)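 Female NOD/scid mice inoculated intravenously with leukemia cells, 8 per group. Test compound suspended in 10% 2-hydroxypropyl-β-cyclodextrin/1% sodium bicarbonate in water. Given by oral gavage twice daily, 5 days weekly for 3 weeks, at 20.8, 10.4, 5.2 or 2.6 mg/kg. Blood %hCD45 of leukocytes tracked; event = hCD45 reaching 25%. EFS by Kaplan–Meier, exact log-rank vs controls. Median group response from individual scores.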

[4] = tested on: TC-71 Ewing sarcoma cell line; experiment: DIMSCAN in vitro testing, 96 h; assay type: cell-based; details: for pIC50: TC-71, 96 h
Procedure, shortened: as §1

[5] = tested on: CHLA-258 Ewing sarcoma cell line; experiment: DIMSCAN in vitro testing, 96 h; assay type: cell-based; details: for pIC50: 96 h
Procedure, shortened: as §1

ALL xenograft models = experiment: Objective responses across the ALL xenograft panel; assay type: in vivo, mice
Procedure, shortened: as §2

[6] = tested on: SMS-KCNR neuroblastoma cell line; experiment: DIMSCAN in vitro testing, 96 h; assay type: cell-based; details: for pIC50: 96 h
Procedure, shortened: as §1

[7] = tested on: Rh65 ALV Rhabdomyosarcoma xenograft; assay type: in vivo, mice
Procedure, shortened: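 Female CB17 scid mice bearing subcutaneous tumors, 10 per group. Dosed by oral gavage twice daily, 5 days weekly for 6 weeks, at 20.8, 10.4, 5.2 or 2.6 mg/kg, in 10% 2-hydroxypropyl-β-cyclodextrin/1% sodium bicarbonate. Event = quadrupled tumor volume; EFS by Kaplan–Meier, exact log-rank test. Per-mouse scores PD/SD/PR (≥50% regression)/CR (<0.10 cm3)/MCR; group median reported. PR, CR and MCR count as objective responses.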

`COc1cc(Nc2ncc3c(n2)-c2ccc(Cl)cc2C(c2c(F)cccc2OC)=NC3)ccc1C(=O)O` [MLN8237] showed a Ymin ([1]; CHLA-136, minimum T/C) of 10.4%, a pIC50 ([1]; read-out: Absolute IC50) of 7.41 and a pIC50 ([1]; read-out: Relative IC50) of 7.44. For the same compound, the Ymin ([2]; CHLA-140, minimum T/C) was 29.4%, the pIC50 ([2]; read-out: Absolute IC50) was 7.59 and the pIC50 ([2]; read-out: Relative IC50) was 7.85. The “EFS T/C” value ([3]; 2.6 mg/kg) was 2.3, the EFS activity ([3]; 2.6 mg/kg) was “Int” and the “Estimate of median time to event” value ([3]; 2.6 mg/kg) was 25.2 days. The Median group response ([3]; 2.6 mg/kg) was “PD2 (if the TGD value >1.5, the mouse was considered PD2)”, the Response activity ([3]; 2.6 mg/kg) was “Int” and the “Median RTV/hCD45 at end of study” value ([3]; 2.6 mg/kg) was greater than 25%. The “EFS T/C” value ([3]; 5.2 mg/kg) was greater than 3.8, the EFS activity ([3]; 5.2 mg/kg) was “Int” and the Response activity ([3]; 5.2 mg/kg) was “High”. The “Median RTV/hCD45 at end of study” value ([3]; 5.2 mg/kg) was greater than 25%, the “EFS T/C” value ([3]; 10.4 mg/kg) was greater than 3.8 and the EFS activity ([3]; 10.4 mg/kg) was “Int”. For the same compound, the Response activity ([3]; 10.4 mg/kg) was “High”, the “Median RTV/hCD45 at end of study” value ([3]; 10.4 mg/kg) was 3.1% and the “EFS T/C” value ([3]; 20.8 mg/kg) was greater than 3.8. For the same compound, the EFS activity ([3]; 20.8 mg/kg) was “High”, the Median group response ([3]; 20.8 mg/kg) was “MCR” and the Response activity ([3]; 20.8 mg/kg) was “High”. The “Median RTV/hCD45 at end of study” value ([3]; 20.8 mg/kg) was 0.3%, the pIC50 ([4]; read-out: Absolute IC50) was 6.99 and the pIC50 ([4]; read-out: Relative IC50) was 7.00. It also gave a Ymin ([4]; TC-71, minimum T/C) of 10.0%, a pIC50 ([5]; read-out: Absolute IC50) of 6.88 and a pIC50 ([5]; read-out: Relative IC50) of 7.09. For the same compound, the Ymin ([5]; CHLA-258, minimum T/C) was 18.8%, the “ALL xenografts classified as objective responses” value (ALL xenograft models; 0.25MTD, three models) was “two out of three” and the “response in ALL models” value (ALL xenograft models; 0.5MTD, three models) was “CR in each of three ALL models”. The “ALL xenografts with objective responses, of 3 tested” value (ALL xenograft models; MTD 20.8 mg/kg) was 3, the pIC50 ([6]; read-out: Absolute IC50) was 8.00 and the pIC50 ([6]; read-out: Relative IC50) was 8.05. The Ymin ([6]; minimum T/C) was 6.6%, the “EFS T/C” value ([7]; 2.6 mg/kg) was 2.1 and the EFS activity ([7]; 2.6 mg/kg) was “Int”. For the same compound, the “Estimate of median time to event” value ([7]; 2.6 mg/kg) was 22.9 days, the Median group response ([7]; 2.6 mg/kg) was “PD2 (if the TGD value >1.5, the mouse was considered PD2)” and the Response activity ([7]; 2.6 mg/kg) was “Int”. The “Tumor volume T/C” value ([7]; 2.6 mg/kg) was 0.31, the “Median RTV/hCD45 at end of study” value ([7]; 2.6 mg/kg) was greater than 4 and the “EFS T/C” value ([7]; 5.2 mg/kg) was 3.7. For the same compound, the EFS activity ([7]; 5.2 mg/kg) was “Int”, the “Estimate of median time to event” value ([7]; 5.2 mg/kg) was 39.3 days and the Median group response ([7]; 5.2 mg/kg) was “PD2 (if the TGD value >1.5, the mouse was considered PD2)”. The Response activity ([7]; 5.2 mg/kg) was “Int”, the “Tumor volume T/C” value ([7]; 5.2 mg/kg) was 0.19 and the “Median RTV/hCD45 at end of study” value ([7]; 5.2 mg/kg) was greater than 4. The “EFS T/C” value ([7]; 10.4 mg/kg) was greater than 3.9, the EFS activity ([7]; 10.4 mg/kg) was “Int” and the Median group response ([7]; 10.4 mg/kg) was “PD2 (if the TGD value >1.5, the mouse was considered PD2)”. For the same compound, the Response activity ([7]; 10.4 mg/kg) was “Int”, the “Tumor volume T/C” value ([7]; 10.4 mg/kg) was 0.11 and the “Median RTV/hCD45 at end of study” value ([7]; 10.4 mg/kg) was 3.2. For the same compound, the “EFS T/C” value ([7]; 20.8 mg/kg) was greater than 3.9, the EFS activity ([7]; 20.8 mg/kg) was “High” and the Median group response ([7]; 20.8 mg/kg) was “MCR”.
